Experimental data taken from ChEMBL document CHEMBL1146376, “Antiviral activity of berberine and related compounds against human cytomegalovirus” (Bioorg Med Chem Lett, 2007).
The source made the active and inactive calls. The calls are words filed in the database; no cut-off is given here.

Assays:
[1] = Selectivity index, ratio of CC50 for MRC5 cells to IC50 for HCMV; format: functional
Method in brief: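 Ratio of CC50 (50% cytotoxic concentration in MRC-5 cells) to IC50 from the HCMV plaque yield reduction assay in MRC-5 cells. Values are means of three experiments.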

MRC5 = assay: (§1) Cytotoxicity against MRC5 cells; format: cell-based, Homo sapiens; settings: Homo sapiens, MRC5
Human betaherpesvirus 5 [2] = assay: Antiviral activity against HCMV in MRC5 cells by plaque reduction assay; format: functional, organism-based; settings: Human betaherpesvirus 5, MRC5
Method in brief: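 HCMV plaque yield reduction assay in MRC-5 cells. IC50 is the 50% inhibitory concentration. Values are means of three experiments.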

[3] = as §1; format: cell-based, Homo sapiens; settings: human, MRC5 cells
Human betaherpesvirus 5 [4] = assay: Inhibition of HCMV adsorption to MRC5 cells at 0.2 to 2 uM by infectious centre assay; format: functional, organism-based
Method in brief: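 Infectious centre assay for adsorption: HCMV (1 PFU/cell), MRC-5 cell suspension (1 · 10^5 cells/mL) and compound (final 0.2, 0.5, 1, 2) were chilled on ice 2 h, then mixed and held 1 h at 4 C. Cells were washed with ice-cold PBS to remove unbound virus and compound. Pellets were diluted 100- or 1000-fold and plated onto MRC-5 monolayers for plaque counting.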

Human betaherpesvirus 5 [5] = assay: Inhibition of HCMV proliferation in MRC5 cells after 54 hrs post-infection at 10 uM by plaque assay; format: functional, organism-based
Method in brief: (§2)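 Time-of-addition: MRC-5 cultures were infected at 0.5 PFU/cell, and compound (10 µM) was added at set times from 0 to 120 h post-infection. Virus titre was measured by plaque assay at 168 h post-infection and expressed as percent of control plaque numbers. Values are means of duplicate assays.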

Human betaherpesvirus 5 [6] = assay: Inhibition of HCMV proliferation in MRC5 cells after 24 hrs post-infection at 10 uM by plaque assay; format: functional, organism-based; method in brief: as §2
Human betaherpesvirus 5 [7] = assay: Inhibition of HCMV penetration to MRC5 cells at 0.2 to 2 uM; format: functional, organism-based
Method in brief: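 HCMV (about 100 PFU/well) was bound to pre-chilled MRC-5 monolayers for 1 h at 4 C, then washed three times with ice-cold PBS. Cells were shifted to 37 C in medium with compound (final 0.2, 0.5, 1 or 2). At 0, 0.5, 1, 2, 3, 6 and 10 h, unpenetrated virus was inactivated with 40 mM citrate buffer pH 3.0 for 1 min. Plaques were counted under 0.5% methylcellulose overlay.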

Structure (SMILES)	Ratio CC50/IC50 [1]	IC50 (MRC5)	IC50 (Human betaherpesvirus 5 [2])	CC50 [3]	Activity (Human betaherpesvirus 5 [4])	Activity (Human betaherpesvirus 5 [5])	Activity (Human betaherpesvirus 5 [6])	Activity (Human betaherpesvirus 5 [7])
COc1ccc2c(c1OC)C(C#N)N1CCc3cc4c(cc3C1=C2)OCO4 (stereo not given)	18	16 µM	0.88 µM	–	–	–	–	–
COc1cc(OC)c2c(c1)OC(c1ccc(OC)c(OC)c1)C(OC)C2 (stereo not given)	4	–	17 µM	68 µM	–	–	–	–
COc1cc(OC)c2c(c1)OC(c1ccc(OC)c(OC)c1)C(O)C2 (stereo not given)	<1	–	> 200 µM	190 µM	–	–	–	–
COc1ccc(C2CC(=O)c3c(OC)cc(O)cc3O2)cc1 (stereo not given)	0.13	–	92 µM	12 µM	–	–	–	–
COc1ccc2c(c1OC)C(C(Cl)(Cl)Cl)N1CCc3cc4c(cc3C1=C2)OCO4 (stereo not given)	16	–	0.52 µM	8.4 µM	–	–	–	–
COc1cc(C[C@H]2C(=O)OC[C@@H]2Cc2ccc(OC)c(OC)c2)ccc1O [ARCTIGENIN]	36	–	2.1 µM	76 µM	–	–	–	–
COc1ccc(C[C@H]2COC(=O)[C@@H]2Cc2ccc(O[C@@H]3O[C@H](CO)[C@@H](O)[C@H](O)[C@H]3O)c(OC)c2)cc1OC [ARCTIIN]	15	–	16 µM	240 µM	–	–	–	–
COc1ccc2cc3[n+](cc2c1OC)CCc1cc2c(cc1-3)OCO2.[Cl-] [BERBERINE CHLORIDE]	110	–	0.68 µM	74 µM	inactive	Active	Active	inactive
COc1ccc2c(c1OC)CN1CCc3cc4c(cc3[C@@H]1C2)OCO4 [CANADINE]	10	–	12 µM	125 µM	–	–	–	–
COc1ccc2c(c1OC)CN1CCc3cc4c(cc3C1=C2)OCO4 [DIHYDROBERBERINE]	1.7	–	93 µM	155 µM	–	–	–	–
Nc1nc2c(ncn2COC(CO)CO)c(=O)[nH]1 [GANCICLOVIR]	1100	970 µM	0.91 µM	–	–	–	–	–
COc1ccc(Cc2nccc3cc(OC)c(OC)cc23)cc1OC.Cl [PAPAVERINE HYDROCHLORIDE]	29	–	21 µM	610 µM	–	–	–	–
